# Source: PubChem BioAssay
# Shown are actives, neighbours in structure and some others; about 3% of the full set was active somewhere.
# SENP6 inh – blocks the human protease SENP6; inhibition, % at 10 µM; AID 2599; 330,000 compounds, 1.8% hits; Q9GZR1; Recombinant SENP6 catalytic domain, aminoluciferin luminescence;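 active = inhibition above about 50% at the single tested dose, limit read from the data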;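 also: plate controls were DMSO wells with enzyme for no effect and DMSO wells lacking enzyme for full effect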
# Target sequence (Q9GZR1 628-1112 limits assumed): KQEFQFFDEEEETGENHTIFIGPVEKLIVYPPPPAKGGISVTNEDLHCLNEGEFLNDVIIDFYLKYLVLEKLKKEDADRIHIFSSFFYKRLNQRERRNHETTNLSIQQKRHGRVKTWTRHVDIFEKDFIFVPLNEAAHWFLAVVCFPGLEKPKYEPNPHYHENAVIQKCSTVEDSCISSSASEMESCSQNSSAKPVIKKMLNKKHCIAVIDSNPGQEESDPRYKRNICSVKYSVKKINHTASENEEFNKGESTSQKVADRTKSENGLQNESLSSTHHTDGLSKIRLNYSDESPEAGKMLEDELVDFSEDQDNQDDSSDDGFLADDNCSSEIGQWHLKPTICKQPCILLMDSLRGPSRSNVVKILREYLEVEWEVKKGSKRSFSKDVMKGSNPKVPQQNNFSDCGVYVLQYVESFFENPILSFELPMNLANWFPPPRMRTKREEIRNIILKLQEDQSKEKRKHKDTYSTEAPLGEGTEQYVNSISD
# SENP8 block-1 – blocks human SENP8 cleavage of Nedd8 substrate; 360,000 compounds, 0.64% hits; recombinant SENP8, Nedd8 substrate fluorescence; AID 602440; Q96LD8; inhibition, % at 20 µM; in the data active = inhibition mostly above about 40%, no sharp cut-off; inactive = mostly below about 27%
# SENP8 block-2 – inhibitors of human SENP8 protease; 330,000 compounds, 1.2% hits; inhibition, % at 10 µM; Q96LD8; purified SENP8, Z-RLRGG-aminoluciferin cleavage, luminescence; in the data active = inhibition above about 50%
# SENP7 block – blocks the human protease SENP7; AID 434973; Q9BQF6; recombinant SENP7, Z-RLRGG-aminoluciferin luminescence, 40 min; inhibition, % at 5 µM; 330,000 compounds, 1.5% hits;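 active = inhibition above about 50% at the single test dose, limit read from the data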;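 also: plate controls were DMSO with enzyme for no effect and no enzyme buffer wells for full effect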
# UBC13 inh – human UBC13 polyubiquitination inhibition. P61088. UBC13 polyubiquitin chain formation, TR-FRET. inhibition, % at 20 µM. 330,000 compounds, 0.47% hits. AID 485273; in the data active = inhibition above about 45%, passing the limit was not always enough; inconclusive = no clear call, values can overlap the other calls
# Apaf1 inhib – blocks human Apaf-1 apoptosome activity | O14727 | reconstituted apoptosome caspase-3 activity, DEVD-Rh110 fluorescence | inhibition, % at 20 µM | 330,000 compounds, 0.71% hits; active = inhibition of at least 40% at 20 µM;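 also: plate controls were DMSO wells for no effect and DEVD-CHO caspase inhibitor wells for full effect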
#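 Material: reconstituted apoptosome with Apaf-1, cytochrome c, caspase-9, procaspase-3, dATP / Buffer or medium: pH 7.5 Hepes buffer with CHAPS, BSA, DTT / Also added: cytochrome c with DEVD-Rh110 / Schedule: compound with Apaf-1, dATP, procaspase-3 30 min, then 50 min reaction, room temperature / Technique: rhodamine 110 fluorescence at Ex 480/Em 540 nm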
# Apaf-1 inh conf – confirmation of Apaf-1 inhibitors; shares compounds with Apaf1 inhib; reconstituted apoptosome, caspase-3 DEVD-Rh110 fluorescence; inhibition, % at 20 µM; 1,800 compounds, 25% hits; AID 504614;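 active = mean inhibition of at least 40% at 20 µM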;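 also: plate controls were DMSO wells for no effect and DEVD-CHO caspase inhibitor control wells for full effect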
# Rh110 interf inh – counter-screen for Apaf-1 inhibitors: fluorescence interference; shares compounds with Apaf1 inhib; Rh110 fluorescence interference, quenched caspase reaction; activation (fluorescence interference), % at 20 µM; 1,800 tested, under 10 active; AID 504615;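 active = signal rise of 40% or more at 20 µM, treated as a fluorescence artifact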
# Fluor interf inh – Apaf-1 inhibitor counter-screen fluorescence artifact. shares compounds with Apaf1 inhib. fluorescence interference counterscreen, Apaf-1 assay format. IC50, µM. 460 tested, under 10 active. AID 588538; call rule not given here
# An asterisk follows results filed as active; ? = inconclusive; / = not tested or not shown.
SMILES,SENP6 inh,SENP8 block-1,SENP8 block-2,SENP7 block,UBC13 inh,Apaf1 inhib,Apaf-1 inh conf,Rh110 interf inh,others
Cc1ccc(N(C)S(=O)(=O)c2cccc(C(=O)Nc3ccc(C)cn3)c2)cc1,-7,6,-4,-11,16,45*,38,-2,
CC(=O)N1CCOc2ccc(S(=O)(=O)N(C)c3ccc(C)cc3)cc21,-8,7,-10,-12,-4,40*,11,0,
CC1=CC(C)(C)N2C(=O)C(=Nc3ccc(O)cc3)c3cccc1c32,35,39,9,36,-28,90*,15,-3,
O=C(CSc1nnc(-c2ccc(F)cc2)n1CC1CCCO1)NCc1ccco1 (centres undefined),-6,5,-3,0,14,54*,36,6,
CC(C)c1cc(Cn2c3ccccc3c(=O)n2C(C)Cn2cc(CCCC#N)nn2)on1 (centres undefined),/,-400,/,/,/,/,/,/,
COc1cccc(Nc2nc(C(N)Cc3ccc(C(F)(F)F)cc3)cs2)n1 (centres undefined),/,-80,/,/,/,/,/,/,
COCCN(C(=O)COC(=O)/C=C/c1ccc(C(F)(F)F)cc1)c1c(N)n(Cc2ccccc2)c(=O)[nH]c1=O,-18,-3,1,-1,-12,44*,6,3,
CCOc1cc(C2C(C(C)=O)=C(O)C(=O)N2CCc2c[nH]c3ccccc23)ccc1O (centres undefined),14,13,11,9,16,49*,12,9,
COC(=O)C[C@H]1CC[C@@H](NS(=O)(=O)c2ccccc2)[C@@H](CO)O1,/,24,/,/,/,/,/,/,
CCOC(=O)CSc1ncnc2c1cnn2-c1ccc(C)cc1,12,-26,34,18,21,14,/,/,
CC(=O)c1sc(NC(=O)c2c(F)cccc2F)nc1-c1ccccc1,-23,-10,-8,-8,-21,3,/,/,
COCCNc1nc(-c2ccccc2F)c2sc(-c3ccccc3)cc2n1,/,-496,/,/,/,/,/,/,
COc1ccc2c(-c3ccc(OCCN4CCCCC4)cc3)c(-c3ccccc3OC)sc2c1,/,-376,/,3,/,60*,9,11,
O=C(NCc1cccs1)c1cccc(S(=O)(=O)N2CCCCC2)c1,5,18,-3,4,9,55*,15,5,
CCN(CC)CCN(C(=O)c1ccc(C(=O)c2ccccc2)cc1)c1nc2ccc(OC)cc2s1,2,7,3,2,12,44*,15,-5,
CC1(C(=O)Nc2cccc(Oc3ccccc3)c2)Cc2c(-c3ccc4c(c3)OCO4)ccnc2O1 (centres undefined),/,-116,/,/,/,/,/,/,
Oc1c(Cl)cc(Cl)c2c1NCCC2,10,19,-5,-1,-15,47*,27,-2,
CCc1ccccc1OCC(=O)Nc1ccc(N2CCCC2)cc1C,-5,-119,-4,0,0,43*,26,4,
O=C(Nc1ccc(F)c(Cl)c1)c1cccnc1,24,6,-3,6,-5,-3,/,/,
O=[N+]([O-])c1cc2c(cc1C=Nc1ccccc1)OCO2,57*,-304,13,12,-29,48*,16,7,
Cc1cc(NC(=O)COC(=O)COc2ccc3c4c(c(=O)oc3c2)CCC4)no1,2,-140,2,-3,-2,-4,/,/,
COCCNc1ncnc2c1ncn2[C@H]1CN(Cc2ccccc2)C[C@@H](CO)O1,/,2,/,/,/,/,/,/,
Cc1[nH]n(-c2ccccc2)c(=O)c1/C=N/NC(=O)c1cccc(F)c1,12,13,-3,5,-1,62*,67*,0,Fluor interf inh=>100
